# Experimental data pooled from the literature.
# Lines come from different studies, so protocols differ.
# Target: Calcium/calmodulin-dependent protein kinase type II subunit gamma (CAMK2G, Homo sapiens, UniProt Q13555)
Compound,assay,setting,quantity,value
CC(C)S(=O)(=O)c1ccc2nccc(Nc3ccc4sc(C5CCCC5)nc4c3)c2c1,"enzyme activity, inhibitor",1 µM,activity vs control,104%
CC#CC(=O)N1CCC[C@H]1c1nc(-c2ccc(C(=O)Nc3ccccn3)cc2)c2c(N)nccn12,"enzyme activity, inhibitor",1 µM,inhibition,0%
C[C@H]1CC[C@H](n2c3cnccc3c3cnc(Nc4ccc5c(n4)CCN(C(=O)CO)C5)nc32)CC1,binding,1 µM,remaining binding,40%
CCCCC(=O)Nc1ccc(-c2ccc3ncn(CCC)c(=O)c3c2)cn1,"binding, competition with immobilised ligand",0.5 µM,remaining binding,100%
C1=C/COCc2cc(ccc2OCCN2CCCC2)Nc2nccc(n2)-c2cccc(c2)COC/1,binding,0.1 µM,remaining binding,89%
CN1CCN(C(=O)c2ccc(NC(=O)Nc3ccc(N(C)c4ccnc(Nc5ccc(CS(C)(=O)=O)cc5)n4)cc3)cc2)CC1,binding,1 µM,remaining binding,100%
CO[C@@H]1[C@H](N(C)C(=O)c2ccccc2)C[C@H]2O[C@]1(C)n1c3ccccc3c3c4c(c5c6ccccc6n2c5c31)C(=O)NC4,"enzyme activity, inhibitor",1 µM,inhibition,90%
Cc1cc(O)c(-c2ccc([C@@H](C)CN(C)C)cc2)c2c1[nH]c(=O)c1sccc12,"cell-free assay, inhibitor","0.1 µM, lysate",inhibition,-11.1%
